From ChEMBL document CHEMBL1806364, “Discovery of vinylogous carbamates as a novel class of β-ketoacyl-acyl carrier protein synthase III (FabH) inhibitors” (Bioorg Med Chem, 2011)
In brackets after ≈: the same amount, converted by molar mass.

Legend:
[1] = tested on: Escherichia coli; assay: Antibacterial activity against Escherichia coli after 24 hrs by MTT assay; assay type: functional
How it was run: (§1)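 Broth microdilution in Mueller-Hinton medium. Compound stock 100 µg/mL in DMSO, serially diluted into medium. Inoculum about 10⁵ cfu/mL, incubated 37 °C for 24 h. After visual MIC reading, MTT (2 mg/mL in PBS pH 7.4) added, 4–5 h at room temperature. Dye extracted with isopropanol containing 5% 1 mol/L HCl for 12 h, OD read at 550 nm.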

[2] = tested on: Staphylococcus aureus; assay: Antibacterial activity against Staphylococcus aureus after 24 hrs by MTT assay; assay type: functional; how it was run: as §1
[3] = Toxicity in erythrocytes assessed as hemolytic activity; assay type: cell-based; settings: erythrocyte
[4] = molecular target: T1, 3-oxoacyl-[acyl-carrier-protein] synthase 3 (Escherichia coli, UniProt C3TDZ2); assay: Inhibition of Escherichia coli FabH expressed in Escherichia coli DH10B cells assessed as incorporation of 3[H] after 25 mins by liquid scintillation
T1 sequence (C3TDZ2 whole entry): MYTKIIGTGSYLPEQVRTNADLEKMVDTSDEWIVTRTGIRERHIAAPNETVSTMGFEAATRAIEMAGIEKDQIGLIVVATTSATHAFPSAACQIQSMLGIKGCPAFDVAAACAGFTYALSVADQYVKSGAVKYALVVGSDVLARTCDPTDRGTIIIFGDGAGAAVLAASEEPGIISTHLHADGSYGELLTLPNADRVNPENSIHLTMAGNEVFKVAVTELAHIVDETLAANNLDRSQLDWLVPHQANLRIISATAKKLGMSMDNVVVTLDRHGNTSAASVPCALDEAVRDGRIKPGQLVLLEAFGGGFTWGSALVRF
How it was run: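 Native E. coli FabH overexpressed from pET30 in DH10B cells and purified by Q-Sepharose, MonoQ and hydroxyapatite chromatography. Reaction mix contains 0.25 mM MgCl₂, acetyl-CoA, 0.5 mM NADH and 0.5 mM NADPH, run 25 min. Stopped with ice-cold 50% TCA, protein pelleted, washed with 10% TCA, dissolved in 0.5 M NaOH. Incorporated ³H counted by liquid scintillation. DMSO at most 2% final; IC50 determined.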

[5] = tested on: Pseudomonas fluorescens; assay: Antibacterial activity against Pseudomonas fluorescens after 24 hrs by MTT assay; assay type: functional; how it was run: as §1
[6] = tested on: Bacillus subtilis; assay: Antibacterial activity against Bacillus subtilis after 24 hrs by MTT assay; assay type: functional; how it was run: as §1

MIC [1] | MIC [2] | IC50 [4] | MIC [5] | MIC [6] | SMILES | LC30 [3]
12.5 µg/mL (≈ 23.5 µM) | 25 µg/mL (≈ 47.1 µM) | 24 µM | 12.5 µg/mL (≈ 23.5 µM) | 25 µg/mL (≈ 47.1 µM) | CCOC(=O)/C(=C\Nc1ccc(Br)cc1Br)c1ccc(OCc2ccccc2)cc1 | > 10000 µg/mL
1.56 µg/mL (≈ 3.45 µM) | 25 µg/mL (≈ 55.3 µM) | 3.3 µM | 1.56 µg/mL (≈ 3.45 µM) | 50 µg/mL (≈ 111 µM) | CCOC(=O)/C(=C\Nc1ccc(Br)cc1)c1ccc(OCc2ccccc2)cc1 | > 10000 µg/mL
25 µg/mL (≈ 61.1 µM) | 12.5 µg/mL (≈ 30.5 µM) | – | 25 µg/mL (≈ 61.1 µM) | 12.5 µg/mL (≈ 30.5 µM) | CCOC(=O)/C(=C/Nc1ccc(F)cc1F)c1ccc(OCc2ccccc2)cc1 | –
6.25 µg/mL (≈ 15 µM) | 25 µg/mL (≈ 60.2 µM) | 8.5 µM | 6.25 µg/mL (≈ 15 µM) | 12.5 µg/mL (≈ 30.1 µM) | CCOC(=O)/C(=C/Nc1ccc(C(C)C)cc1)c1ccc(OCc2ccccc2)cc1 | > 10000 µg/mL
0.78 µg/mL (≈ 2.01 µM) | 25 µg/mL (≈ 64.5 µM) | 2.6 µM | 1.56 µg/mL (≈ 4.03 µM) | 25 µg/mL (≈ 64.5 µM) | CCOC(=O)/C(=C\Nc1ccc(C)cc1)c1ccc(OCc2ccccc2)cc1 | > 10000 µg/mL
12.5 µg/mL (≈ 30.6 µM) | 25 µg/mL (≈ 61.3 µM) | – | 6.25 µg/mL (≈ 15.3 µM) | 25 µg/mL (≈ 61.3 µM) | CCOC(=O)/C(=C\Nc1ccc(Cl)cc1)c1ccc(OCc2ccccc2)cc1 | –
3.13 µg/mL (≈ 5.89 µM) | 12.5 µg/mL (≈ 23.5 µM) | – | 12.5 µg/mL (≈ 23.5 µM) | 12.5 µg/mL (≈ 23.5 µM) | CCOC(=O)/C(=C/Nc1ccc(Br)cc1Br)c1ccc(OCc2ccccc2)cc1 | –
3.12 µg/mL (≈ 7.52 µM) | 12.5 µg/mL (≈ 30.1 µM) | – | 3.12 µg/mL (≈ 7.52 µM) | 25 µg/mL (≈ 60.2 µM) | CCOC(=O)/C(=C\Nc1ccc(C(C)C)cc1)c1ccc(OCc2ccccc2)cc1 | –
6.25 µg/mL (≈ 15.3 µM) | > 50 µg/mL | – | 12.5 µg/mL (≈ 30.5 µM) | > 50 µg/mL | CCOC(=O)/C(=C\Nc1ccc(F)cc1F)c1ccc(OCc2ccccc2)cc1 | –
3.12 µg/mL (≈ 7.98 µM) | > 50 µg/mL | 8.2 µM | 3.12 µg/mL (≈ 7.98 µM) | 25 µg/mL (≈ 63.9 µM) | CCOC(=O)/C(=C\Nc1ccc(F)cc1)c1ccc(OCc2ccccc2)cc1 | > 10000 µg/mL
6.25 µg/mL (≈ 16 µM) | 12.5 µg/mL (≈ 31.9 µM) | – | 12.5 µg/mL (≈ 31.9 µM) | 25 µg/mL (≈ 63.9 µM) | CCOC(=O)/C(=C/Nc1ccc(F)cc1)c1ccc(OCc2ccccc2)cc1 | –
> 50 µg/mL | > 50 µg/mL | – | > 50 µg/mL | > 50 µg/mL | CCOC(=O)/C(=C/Nc1ccc(C)cc1)c1ccc(OCc2ccccc2)cc1 | –
25 µg/mL (≈ 61.3 µM) | > 50 µg/mL | – | 25 µg/mL (≈ 61.3 µM) | 25 µg/mL (≈ 61.3 µM) | CCOC(=O)/C(=C/Nc1ccc(Cl)cc1)c1ccc(OCc2ccccc2)cc1 | –
> 50 µg/mL | > 50 µg/mL | – | > 50 µg/mL | > 50 µg/mL | CCOC(=O)/C(=C/Nc1ccc([N+](=O)[O-])cc1)c1ccc(OCc2ccccc2)cc1 | –
25 µg/mL (≈ 56.5 µM) | > 50 µg/mL | – | 25 µg/mL (≈ 56.5 µM) | > 50 µg/mL | CCOC(=O)/C(=C/Nc1ccc(Cl)cc1Cl)c1ccc(OCc2ccccc2)cc1 | –
12.5 µg/mL (≈ 31.9 µM) | 25 µg/mL (≈ 63.9 µM) | – | 25 µg/mL (≈ 63.9 µM) | > 50 µg/mL | CCOC(=O)/C(=C\Nc1ccccc1F)c1ccc(OCc2ccccc2)cc1 | –
25 µg/mL (≈ 56.5 µM) | 25 µg/mL (≈ 56.5 µM) | – | 25 µg/mL (≈ 56.5 µM) | 25 µg/mL (≈ 56.5 µM) | CCOC(=O)/C(=C\Nc1ccc(Cl)cc1Cl)c1ccc(OCc2ccccc2)cc1 | –
25 µg/mL (≈ 61.3 µM) | 12.5 µg/mL (≈ 30.6 µM) | – | > 50 µg/mL | 25 µg/mL (≈ 61.3 µM) | CCOC(=O)/C(=C/Nc1ccccc1Cl)c1ccc(OCc2ccccc2)cc1 | –
> 50 µg/mL | > 50 µg/mL | 43 µM | > 50 µg/mL | > 50 µg/mL | CCOC(=O)/C(=C/Nc1ccc(Br)cc1)c1ccc(OCc2ccccc2)cc1 | > 10000 µg/mL
12.5 µg/mL (≈ 33.5 µM) | 50 µg/mL (≈ 134 µM) | – | 25 µg/mL (≈ 66.9 µM) | 25 µg/mL (≈ 66.9 µM) | CCOC(=O)/C(=C\Nc1ccccc1)c1ccc(OCc2ccccc2)cc1 | –
3.12 µg/mL (≈ 7.47 µM) | > 50 µg/mL | – | 6.25 µg/mL (≈ 14.9 µM) | > 50 µg/mL | CCOC(=O)/C(=C\Nc1ccc([N+](=O)[O-])cc1)c1ccc(OCc2ccccc2)cc1 | –
12.5 µg/mL (≈ 30.6 µM) | > 50 µg/mL | 28 µM | 25 µg/mL (≈ 61.3 µM) | > 50 µg/mL | CCOC(=O)/C(=C\Nc1ccccc1Cl)c1ccc(OCc2ccccc2)cc1 | > 10000 µg/mL
6.25 µg/mL (≈ 16.7 µM) | 25 µg/mL (≈ 66.9 µM) | – | 6.25 µg/mL (≈ 16.7 µM) | 25 µg/mL (≈ 66.9 µM) | CCOC(=O)/C(=C/Nc1ccccc1)c1ccc(OCc2ccccc2)cc1 | –
3.12 µg/mL (≈ 6.46 µM) | 1.56 µg/mL (≈ 3.23 µM) | – | 3.12 µg/mL (≈ 6.46 µM) | 0.39 µg/mL (≈ 0.807 µM) | NC[C@H]1O[C@H](O[C@H]2[C@H](O)[C@@H](O[C@H]3O[C@H](CO)[C@@H](O)[C@H](N)[C@H]3O)[C@H](N)C[C@@H]2N)[C@H](N)[C@@H](O)[C@@H]1O [BEKANAMYCIN] | –
25 µg/mL (≈ 63.9 µM) | > 50 µg/mL | – | > 50 µg/mL | > 50 µg/mL | CCOC(=O)/C(=C/Nc1ccccc1F)c1ccc(OCc2ccccc2)cc1 | –
